Results on 3 compounds are retold here after ChEMBL document CHEMBL1136716, “Tripeptide probes for tripeptidyl protease I production via gene transfer” (J Med Chem, 2003).

The structures appear in SMILES notation.

Type in all cases: functional, organism-based
For test [1], the species on record is Mus musculus. The experiment in a line: Tested for Color of the Final Reaction Product ofTPP-I Histochemical Staining with compound in the presence of benzaldehyde in mouse kidney cell preparations; brown color was observed. Put shortly:
(§1)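 Mice were given an anesthetic overdose, then perfused transcardially with 0.9% saline followed by 2% paraformaldehyde in 0.2 M phosphate buffer. Tissues were postfixed 2 h, cryoprotected in 25% sucrose and frozen. Cryostat sections (10 µm) were embedded in 0.5% celloidin and incubated at 37 °C for 4 h in 0.1 M acetate pH 4.5 with 1 mM substrate plus 1 mg/mL of the listed aldehyde. Staining was scored by microscopy on ≥5 sections/animal from ≥3 animals.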

Test [2] is filed under the species Mus musculus. The experiment in a line: Tested for Intensity of the Final Reaction Product ofTPP-I Histochemical Staining with compound in the presence of p-nitrobenzaldehyde in mouse kidney cell preparations. Summed up: as §1
The species entered for test [3] is Mus musculus. Put plainly: Tested for Color of the Final Reaction Product ofTPP-I Histochemical Staining with compound in the presence of p-nitrobenzaldehyde in mouse kidney cell preparations; brown color was observed. Summed up:
as §1

Test [4] is filed under the species Mus musculus. Put plainly: Tested for Intensity of the Final Reaction Product ofTPP-I Histochemical Staining with compound in the presence of benzaldehyde in mouse kidney cell preparations. Put shortly:
as §1

The species entered for test [5] is Mus musculus. Put plainly: Tested for Intensity of the Final Reaction Product ofTPP-I Histochemical Staining with compound in the presence of p-anisaldehyde in mouse kidney cell preparations;. Put shortly: as §1
The species named for test [6] is Mus musculus. The experiment in a line: Tested for Color of the Final Reaction Product ofTPP-I Histochemical Staining with compound in the presence of benzaldehyde in mouse kidney cell preparations; yellow-greenautofluorescent color was observed. Summed up: as §1
For test [7], the species on record is Mus musculus. Put plainly: Tested for Color of the Final Reaction Product ofTPP-I Histochemical Staining with compound in the presence of p-anisaldehyde in mouse kidney cell preparations; yellow-greenautofluorescent color was observed. Summed up: as §1
Test [8] is filed under the species Mus musculus. The experiment in a line: Tested for Color of the Final Reaction Product ofTPP-I Histochemical Staining with compound in the presence of p-nitrobenzaldehyde in mouse kidney cell preparations; yellow-greenautofluorescent color was observed. Put shortly:
as §1

The species named for test [9] is Mus musculus. The experiment in a line: Tested for Color of the Final Reaction Product ofTPP-I Histochemical Staining with compound in the presence of benzaldehyde in mouse kidney cell preparations; yellow-green color was observed. Summed up:
as §1

The species named for test [10] is Mus musculus. The experiment in a line: Tested for Color of the Final Reaction Product ofTPP-I Histochemical Staining with compound in the presence of p-anisaldehyde in mouse kidney cell preparations; yellow-green color was observed. Summed up:
as §1

The species entered for test [11] is Mus musculus. Put plainly: Tested for Intensity of the Final Reaction Product ofTPP-I Histochemical Staining with compound in the presence of p-nitrobenzaldehyde in mouse kidney cell preparations;. Summed up:
as §1

Test [12] is filed under the species Mus musculus. Put plainly: Tested for Color of the Final Reaction Product ofTPP-I Histochemical Staining with compound in the presence of p-nitrobenzaldehyde in mouse kidney cell preparations; yellow-greencolor was observed. Put shortly: as §1
Test [13] is filed under the species Mus musculus. Put plainly: Tested for Intensity of the Final Reaction Product ofTPP-I Histochemical Staining with compound in the presence of benzaldehyde in mouse kidney cell preparations;. Summed up: as §1

Turning to `NCC(=O)N1CCC[C@H]1C(=O)N[C@@H](CO)C(=O)NNc1cccc2c1C(=O)c1ccccc1C2=O`, the Activity result in [1], in test [2], in test [3] and in test [4] was “brown color was observed” throughout.

For `C[C@H](NC(=O)[C@@H]1CCCN1C(=O)CN)C(=O)n1nc2cccc3c2c1-c1cccc(Cl)c1C3=O`, the Activity entry in test [5], in test [6], in test [2], in test [7], in test [8] and in test [4] was “yellow-greenautofluorescent color was observed” each time.

Turning to `CC(NC(=O)[C@H](C)N)C(=O)N[C@@H](Cc1ccccc1)C(=O)NNc1ccc2c(c1)C(=O)c1ccccc1C2=O` (stereo partly specified), the Activity result in test [9], in [5], in test [10], in test [11], in test [12] and in [13] was “yellow-green color was observed” throughout.
